Converted amounts (≈) assume the structure as drawn.
Legend:
Assay type in all cases: functional
Candida [1] = assay: Ratio of weight normalized daily dose in non-surviving candidemia patient to MIC at 24 hrs against Candida species
Outline: (§1)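 MICs for patient Candida blood isolates were measured by CLSI M27-A2 microdilution in RPMI 1640-2% dextrose with 0.165 M MOPS, pH 7.0. Fluconazole was tested at 0.5–256 μg/ml in doubling dilutions, incubated at 35°C, and read at 24 h and 48 h by marked turbidity reduction. The fluconazole dose in mg/kg body weight was divided by the 24-h or 48-h MIC.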

Candida [2] = assay: Ratio of weight normalized daily dose in surviving candidemia patient to MIC at 48 hrs against Candida species; outline: as §1
Homo sapiens [3] = species: Homo sapiens; assay: Ratio of weight normalized daily dose in non-surviving candidemia patient to MIC at 48 hrs against Candida species; outline: as §1
Candida tropicalis [4] = assay: Antimicrobial activity against Candida tropicalis at 24 hrs
Outline: (§2)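 Bloodstream isolates from hospitalized candidemia patients, stored at −70°C and subcultured overnight on Sabouraud dextrose agar. Tested by CLSI M27-A2 broth microdilution in RPMI 1640-2% dextrose with 0.165 M MOPS, pH 7.0. Fluconazole was given as serial doubling dilutions from 0.5 to 256.0 μg/ml. Inoculum was a 0.5 McFarland suspension diluted to 2×. Plates were incubated at 35°C. MIC was read at 24 and 48 h as a marked reduction in turbidity, with ATCC 6258 and ATCC 22019 as QC strains.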

Clavispora lusitaniae [5] = assay: Antimicrobial activity against Candida lusitaniae at 24 hrs; outline: as §2
Candida albicans [6] = assay: Ratio of AUC in candidemia patient to MIC against Candida albicans
Outline: (§3)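 Bloodstream Candida isolates came from hospitalized adults treated with fluconazole. MICs were measured by CLSI M27-A2 broth microdilution in RPMI 1640-2% dextrose with 0.165 M MOPS, pH 7.0. Fluconazole was tested in doubling dilutions of 0.5–256 μg/ml at 35°C, read at 24 and 48 h as a marked drop in turbidity. AUC is the individual dose divided by clearance estimated from creatinine clearance. The ratio is AUC divided by the 24- or 48-h MIC.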

Nakaseomyces glabratus [7] = assay: Ratio of AUC in candidemia patient to MIC against Candida glabrata; outline: as §3
Candida parapsilosis [8] = assay: Ratio of AUC in candidemia patient to MIC against Candida parapsilosis; outline: as §3
Candida tropicalis [9] = assay: Ratio of AUC in candidemia patient to MIC against Candida tropicalis; outline: as §3
Clavispora lusitaniae [10] = assay: Ratio of AUC in candidemia patient to MIC against Candida lusitaniae; outline: as §3
Candida albicans [11] = assay: Ratio of weight normalized daily dose in candidemia patient to MIC against Candida albicans
Outline: (§4)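 Fluconazole daily dose (mg/kg) of each nonneutropenic candidemia patient divided by the MIC of their bloodstream isolate. MIC by CLSI M27-A2 broth microdilution in RPMI 1640-2% dextrose, 0.165 M MOPS, pH 7.0. Serial doubling dilutions ran 0.5–256.0 μg/ml. Inoculum was a 0.5 McFarland suspension diluted to 2×. Incubated at 35°C; MIC read at 24 and 48 h as marked turbidity reduction.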

Nakaseomyces glabratus [12] = assay: Ratio of weight normalized daily dose in candidemia patient to MIC against Candida glabrata; outline: as §1
Candida parapsilosis [13] = assay: Ratio of weight normalized daily dose in candidemia patient to MIC against Candida parapsilosis; outline: as §1
Candida tropicalis [14] = assay: Ratio of weight normalized daily dose in candidemia patient to MIC against Candida tropicalis; outline: as §1
Clavispora lusitaniae [15] = assay: Ratio of weight normalized daily dose in candidemia patient to MIC against Candida lusitaniae; outline: as §1
Homo sapiens [16] = species: Homo sapiens; assay: Mortality rate in Candida albicans infected candidemia patient
Outline: (§5)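 Subjects were adults (≥18 y) hospitalized >48 h before a Candida-positive blood culture, enrolled 2002–2005 at two hospitals, and treated with fluconazole. Patients were excluded if fluconazole started >24 h before culture or >2 days after it. Species was identified by Vitek YBC or API 20C Aux. Mortality is given per infecting species.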

Homo sapiens [17] = species: Homo sapiens; assay: Mortality rate in Candida glabrata infected candidemia patient; outline: as §5
Homo sapiens [18] = species: Homo sapiens; assay: Mortality rate in Candida parapsilosis infected candidemia patient; outline: as §5
Homo sapiens [19] = species: Homo sapiens; assay: Mortality rate in Candida tropicalis infected candidemia patient; outline: as §5
Homo sapiens [20] = species: Homo sapiens; assay: Mortality rate in Candida lusitaniae infected candidemia patient; outline: as §5
Homo sapiens [21] = species: Homo sapiens; assay: Mortality rate stratified by 24 hrs MIC in susceptible Candida species infected patient
Outline: (§6)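 Patients were fluconazole-treated nonneutropenic adults with candidemia. Isolate MICs were obtained by CLSI M27-A2 broth microdilution, read at 24 or 48 h. Patients were grouped by susceptibility breakpoint category. Mortality was compared by chi-square analysis.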

Homo sapiens [22] = species: Homo sapiens; assay: Mortality rate stratified by 48 hrs MIC in susceptible Candida species infected patient; outline: as §6
Homo sapiens [23] = species: Homo sapiens; assay: Mortality rate stratified by 24 hrs MIC in dose-dependently susceptible Candida species infected patient; outline: as §6
Homo sapiens [24] = species: Homo sapiens; assay: Mortality rate stratified by 48 hrs MIC in dose-dependently susceptible Candida species infected patient; outline: as §6
Homo sapiens [25] = species: Homo sapiens; assay: Mortality rate stratified by 24 hrs MIC in resistant Candida species infected patient; outline: as §6
Homo sapiens [26] = species: Homo sapiens; assay: Mortality rate stratified by 48 hrs MIC in resistant Candida species infected patient; outline: as §6
Candida [27] = assay: Ratio of AUC in surviving candidemia patient to MIC at 24 hrs against Candida species; outline: as §3
Candida [28] = assay: Ratio of AUC in surviving candidemia patient to MIC at 48 hrs against Candida species; outline: as §3
Candida albicans [29] = assay: Antimicrobial activity against Candida albicans at 48 hrs; outline: as §2
Nakaseomyces glabratus [30] = assay: Antimicrobial activity against Candida glabrata at 48 hrs; outline: as §2
Candida parapsilosis [31] = assay: Antimicrobial activity against Candida parapsilosis at 48 hrs; details: Lodderomyces parapsilosis; outline: as §2
Candida tropicalis [32] = assay: Antimicrobial activity against Candida tropicalis at 48 hrs; outline: as §2
Candida albicans [33] = assay: Ratio of weight normalized daily dose in candidemia patient to MIC at 48 hrs against Candida albicans; outline: as §4
Nakaseomyces glabratus [34] = assay: Ratio of weight normalized daily dose in candidemia patient to MIC at 48 hrs against Candida glabrata; outline: as §1
Nakaseomyces glabratus [35] = assay: Ratio of weight normalized daily dose in candidemia patient to MIC at 24 hrs against Candida glabrata; outline: as §1
Candida albicans [36] = assay: Ratio of weight normalized daily dose in candidemia patient to MIC at 24 hrs against Candida albicans; outline: as §4
Candida [37] = assay: Ratio of AUC in non-surviving candidemia patient to MIC at 48 hrs against Candida species; outline: as §3
Clavispora lusitaniae [38] = assay: Antimicrobial activity against Candida lusitaniae at 48 hrs; outline: as §2
Candida [39] = assay: Ratio of weight normalized daily dose in surviving candidemia patient to MIC at 24 hrs against Candida species
Outline: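 Weight-normalized fluconazole daily dose (mg/kg) was divided by the isolate MIC read at 24 h (CLSI M27-A2 broth microdilution, 35°C). Ratios were log10-transformed before analysis. Surviving patients were compared with nonsurvivors, with logistic regression used against mortality.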

Candida albicans [40] = assay: Antimicrobial activity against Candida albicans at 24 hrs; outline: as §2
Nakaseomyces glabratus [41] = assay: Antimicrobial activity against Candida glabrata at 24 hrs; outline: as §2
Candida parapsilosis [42] = assay: Antimicrobial activity against Candida parapsilosis at 24 hrs; details: Lodderomyces parapsilosis; outline: as §2

Work on `OC(Cn1cncn1)(Cn1cncn1)c1ccc(F)cc1F` [FLUCONAZOLE] yielded a Ratio (Candida [1]) of 7, a Ratio (Candida [2]) of 10.7 and a Ratio (Homo sapiens [3]) of 6.1. It also gave an MIC50 (Candida tropicalis [4]) of 1 µg/mL (≈ 3.27 µM), an MIC50 (Clavispora lusitaniae [5]) of 2 µg/mL (≈ 6.53 µM) and a RatioAUC/MIC (Candida albicans [6]) of 946. For the same molecule, the RatioAUC/MIC (Nakaseomyces glabratus [7]) was 182, the RatioAUC/MIC (Candida parapsilosis [8]) was 635 and the RatioAUC/MIC (Candida tropicalis [9]) was 657. For the same molecule, the RatioAUC/MIC (Clavispora lusitaniae [10]) was 232, the Ratio (Candida albicans [11]) was 15.4 and the Ratio (Nakaseomyces glabratus [12]) was 1.9. For the same molecule, the Ratio (Candida parapsilosis [13]) was 10.7, the Ratio (Candida tropicalis [14]) was 11.4 and the Ratio (Clavispora lusitaniae [15]) was 3.3. The Activity (Homo sapiens [16]) was 16.3%, the Activity (Homo sapiens [17]) was 36.4% and the Activity (Homo sapiens [18]) was 0%. For the same molecule, the Activity (Homo sapiens [19]) was 0%, the Activity (Homo sapiens [20]) was 33.3% and the Activity (Homo sapiens [21]) was 18%. The Activity (Homo sapiens [22]) was 18%, the Activity (Homo sapiens [23]) was 50% and the Activity (Homo sapiens [24]) was 50%. For the same molecule, the Activity (Homo sapiens [25]) was 50%, the Activity (Homo sapiens [26]) was 50% and the Ratio (Candida [27]) was 775. The Ratio (Candida [28]) was 614, the MIC50 (Candida albicans [29]) was 0.5 µg/mL (≈ 1.63 µM) and the MIC90 (Candida albicans [29]) was 8 µg/mL (≈ 26.1 µM). The MIC50 (Nakaseomyces glabratus [30]) was 0.5 µg/mL (≈ 1.63 µM), the MIC90 (Nakaseomyces glabratus [30]) was 8 µg/mL (≈ 26.1 µM) and the MIC50 (Candida parapsilosis [31]) was 0.5 µg/mL (≈ 1.63 µM). It also gave an MIC90 (Candida parapsilosis [31]) of 8 µg/mL (≈ 26.1 µM), an MIC50 (Candida tropicalis [32]) of 0.5 µg/mL (≈ 1.63 µM) and an MIC90 (Candida tropicalis [32]) of 8 µg/mL (≈ 26.1 µM). It also gave a Ratio (Candida albicans [33]) of 13.17, a Ratio (Nakaseomyces glabratus [34]) of 1.51 and a Ratio (Nakaseomyces glabratus [35]) of 1.88. For the same molecule, the Ratio (Candida albicans [36]) was 15.39, the Ratio (Candida [37]) was 496 and the MIC50 (Clavispora lusitaniae [38]) was 0.5 µg/mL (≈ 1.63 µM). For the same molecule, the MIC90 (Clavispora lusitaniae [38]) was 8 µg/mL (≈ 26.1 µM), the Activity (Candida [39]) was 13.3 and the MIC50 (Candida albicans [40]) was 0.25 µg/mL (≈ 0.816 µM). The MIC50 (Nakaseomyces glabratus [41]) was 4 µg/mL (≈ 13.1 µM) and the MIC50 (Candida parapsilosis [42]) was 1.25 µg/mL (≈ 4.08 µM).

From ChEMBL document CHEMBL1142179, “Association of fluconazole area under the concentration-time curve/MIC and dose/MIC ratios with mortality in nonneutropenic patients with candidemia” (2007)
